Source: PubChem BioAssay (Broad Institute)
Hits are enriched below; roughly 1.5% of the tested compounds scored in any of these assays.
PGC1a acetyl inh = inhibitors of PGC1a acetylation signal, primary screen, cell-based, U2OS, AlphaScreen, inhibitor mode. 0.17% of 350,000 active. AlphaScreen anti-acetyl-lysine; with virally co-expressed GCN5 acetyltransferase. inhibition, % at 15.6 µM. AID 651687, 2012;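 active = every replicate shows inhibition of at least 40%; inconclusive = mean inhibition at least 40% but some replicate below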;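 note: 0% = neutral control wells and 100% = positive control wells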
MITF TRPM1 HTS = activators of MITF-driven TRPM1 promoter reporter, primary screen, cell-based, SK-MEL-5, luciferase, single point. SK-MEL-5 TRPM1-promoter luciferase, 24 h; % of positive control, neutral wells = 0. activation, % at 12.5 µM. 0.75% of 300,000 active. AID 588334, 2011;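 active = mean activation of at least 80% with every replicate also reaching 80%; inconclusive = mean reaches 80% but some replicate falls short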;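 note: 0% = neutral control wells and 100% = parthenolide positive control wells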
Wnt bcat act = Wnt/beta-catenin pathway activators, primary screen, cell-based, plate reader, single point | activation, % at 9.35 µM | Wnt/beta-catenin reporter cell assay, activator | 1.2% of 300,000 active | AID 743398, 2014; in the data active = activation above about 30%, passing the limit was not always enough; inconclusive = no clear call, values can overlap the other calls;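 note: 0% = neutral control wells and 100% = positive control wells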
Cneo AK release = Cryptococcus neoformans cell lysis inducers, primary screen, AK release luminescence, single concentration; lysis activity, % at 15 µM; AID 651654, 2012; C. neoformans lysis, adenylate kinase release luminescence, 4 h; normalised: neutral wells 0, clomiphene wells 100; 0.2% of 360,000 active;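 active = mean lysis activity across replicates of at least 80%, whatever share of replicates individually reach that level; inactive = mean lysis activity below 80%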
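Material – log-phase Cryptococcus neoformans yeast cells · Input – 5 × 10^6 yeast cells/mL · Medium – fresh YPD growth medium · Doses – single compound concentration per well · Timing – static 4 h at 37 °C with compound, 1 h detection · Detection – adenylate kinase release luminescence · Read-out – signal increase indicating cell lysis · Control set – Clomiphene as positive lysis control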
The depositor's hits bear a star; ? = inconclusive; . = not tested or not shown.

SMILES	PGC1a acetyl inh	MITF TRPM1 HTS	Wnt bcat act	Cneo AK release
CCCCOc1ccc(C(=O)C(CN2CCOCC2)c2ccccc2)cc1 (configuration not stated)	79.6*	-31.5	.	0.8
O=S(=O)(c1cccs1)N1CCCc2cccc(O)c21	-1.9	95.1*	47.9*	-0.9
O=C(NNS(=O)(=O)c1ccccc1)C1CCN(S(=O)(=O)c2ccc(Cl)cc2)CC1	1.1	.	-7.8	-2.7
CN(C)CCCN(C(=O)CCOc1ccccc1)c1nc2ccc(F)cc2s1	50.5*	-7.9	-15.2	-2.5
C[C@H]1CN([C@@H](C)CO)C(=O)c2cc(NS(=O)(=O)c3ccccc3)ccc2O[C@H]1CN(C)Cc1ccccc1	-0.8	.	.	3.2
Cn1cnc(S(=O)(=O)N2C[C@H](O)COC[C@H]3O[C@@H](CC(=O)NCc4cc(F)cc(F)c4)CC[C@@H]32)c1	6.4	.	.	50.8
C/C(CC1(O)C(=O)N(Cc2ccccc2)c2ccccc21)=N\O (configuration not stated)	19.7	-4.4	1.7	-0.5
C[C@H](CO)N1C[C@H](C)[C@H](CN(C)S(=O)(=O)c2ccccc2)OCCCC[C@H](C)Oc2ccc(NS(=O)(=O)c3cccs3)cc2C1=O	-4.0	.	.	-4.2
CCC(=O)Nc1ccc2c(c1)OC[C@@H](C)N(C(=O)COC)C[C@H](C)[C@H](OC)CN(C)C2=O	18.2	.	.	6.4
Cc1noc(C)c1S(=O)(=O)Nc1ccc2c(c1)CC(=O)N([C@@H](C)CO)C[C@H](C)[C@H](CN(C)S(=O)(=O)c1cccs1)O2	0.9	.	.	0.6
COCC(=O)N1CC[C@@H]2[C@H]1c1cc(C#Cc3ccccc3)ccc1N[C@@H]2CO	-7.0	.	.	3.8
CCNC(=O)[C@H]1[C@H](CO)[C@H]2Cn3c(ccc(/C=C/c4ccccc4)c3=O)[C@@H]1N2C(=O)C1CCCC1	8.2	.	.	.
CNC(=O)C[C@@H]1CC[C@@H]2[C@H](COc3ccc(NC(=O)Nc4ccccc4OC)cc3C(=O)N2C)O1	4.4	.	.	-0.5
Cc1cc(=O)oc2cc(NC(=O)CCOc3ccccc3)ccc12	.	53.2	4.7	-1.3
C/C(=N\Nc1ccc([N+](=O)[O-])cc1)c1cccc(N)c1	-12.6	107.6*	26.0	-5.5
CC(C)c1cn([C@H]2C[C@@H]3O[C@@H](CO)CC[C@@H]3O[C@@H]2CCc2ccc(C#CC3CCCCC3)cc2)nn1	-12.8	.	.	.
Fc1cccc(/C=N/Nc2ccccn2)c1	9.1	97.5*	16.2	.
COc1ccccc1-c1cnc2c(c1)C(=O)N([C@H](C)CO)C[C@H](C)[C@@H](CN(C)Cc1ccncc1)O2	0.9	.	.	0.4
O=c1sc(N2CCN(c3ccccc3F)CC2)nc2ccsc12	.	.	53.6*	0.3
CCOC(=O)c1sc2nc(-c3cccnc3)ccc2c1N	16.8	77.3	51.9*	.
N#Cc1nc(-c2ccc(Cl)cc2)oc1NCc1ccco1	7.7	70.1	38.4*	-1.1
Oc1c(C(c2ccccn2)N2CCC(Cc3ccccc3)CC2)cc(Cl)c2cccnc12 (configuration not stated)	.	.	203.9*	.
CC1CCN(C(=O)COC(=O)c2cc(Cl)c3c(c2)OCO3)CC1	-4.6	64.0	32.1*	-1.3
Cc1ccc(N(C)/N=C/c2ccc(Cl)cc2Cl)nn1	5.1	98.8*	1.9	-1.2
COc1ccccc1/C=C/c1ccc2cccc(O)c2n1	.	5.3	27.1	-5.1
SMILES	PGC1a acetyl inh	MITF TRPM1 HTS	Wnt bcat act	Cneo AK release
O=C(Nc1ccc(F)cc1)c1nsc(Cl)c1Cl	11.0	21.2	.	-4.1
Cc1ccc(Nc2nc3ccccc3o2)cc1F	39.7	12.2	30.8*	-3.0
C[C@H]1CN([C@@H](C)CO)C(=O)c2cc(NC(=O)Nc3cccc4ccccc34)ccc2O[C@H]1CN(C)C(=O)Nc1ccccc1	4.8	.	.	-2.1
COCCN1CCN(C(=O)c2cc(COc3ccc(Cl)cc3OC)on2)CC1	-0.8	79.2	35.7*	6.9
COc1ccccc1CNc1nc2cc(-c3ccccc3C)sc2c(=O)n1C	10.1	.	-2.7	-4.4
CCCN1CCC(=O)N([C@H](CSc2ccc(C)cc2)Cc2ccccc2)CC1	.	8.3	-1.7	0.5
Clc1ccc(-c2nnc(-c3ccc(Br)o3)o2)c(Cl)c1	2.4	125.9*	.	-2.7
CN(C)CC(=O)N[C@H]1CC[C@@H](CCNC(=O)C2CCC2)O[C@H]1CO	-6.0	.	.	0.5
C(=NOCCc1ccccc1)c1cccnc1	-7.8	87.1*	-0.2	2.8
Cc1cc(C(=O)CSc2nc3ccccc3[nH]2)c(C)n1C	.	70.5	62.0*	.
COc1cccc(OCc2cc(C(=O)NCCc3cccc(C)n3)no2)c1	-18.0	2.1	0.5	0.0
Clc1ncnc2c1oc1ccccc12	-7.9	7.5	66.5*	-4.7
O=C(C1CCCC1)N1CC(=O)N2[C@H](C1)[C@@H](c1ccc(C#CCc3ccccc3)cc1)[C@@H]2CO	-13.6	.	.	.
CC(=O)N(C)C[C@H]1Oc2ncc(-c3ccccc3C)cc2C(=O)N([C@@H](C)CO)C[C@@H]1C	12.2	.	.	0.4
Cc1cc(OCc2cc(C(=O)N(C)C3CCOC3)no2)cc(C)c1Cl (configuration not stated)	-4.0	77.3	35.0*	1.4
Cc1cccc(N2CCN(c3cccc(C)c3)C2c2cccnc2)c1	8.9	.	37.4*	-0.9
O=C(C[C@@H]1C[C@H]2c3cc(NC(=O)C4CCC4)ccc3O[C@H]2[C@@H](CO)O1)NCCc1ccccc1	-3.9	.	.	9.2
CC(C)C[C@@H](CSc1ccccc1)N1CCN(CC(C)C)CCC1=O	-10.7	103.5*	43.2*	1.0
Cc1ccnc(NC(=O)Nc2ccc(Br)cc2Cl)c1	.	17.1	39.2*	.
O=C(N/N=C/C(Br)=C/c1ccccc1)c1cnccn1	.	34.6	32.6*	.
S=C(NCCc1ccc(Cl)cc1)NC1CCCC1	5.2	35.1	12.5	.
CCOc1ccc(C2C=C(c3ccccc3)Nc3nnnn32)cc1 (configuration not stated)	9.2	.	43.3*	-2.5
N#CCC(=O)Nc1ccc(C(=O)OCC(=O)c2ccc3c(c2)OCCO3)cc1	.	43.1	27.1	0.3
O=C(c1ccc(-c2ccc([N+](=O)[O-])cc2)o1)N1CCCCC1	-3.6	50.8	75.4*	-2.2
O=C(COC(=O)c1cc2ccccc2oc1=O)Nc1ccc(F)cc1F	-5.8	61.6	47.1*	2.3
SMILES	PGC1a acetyl inh	MITF TRPM1 HTS	Wnt bcat act	Cneo AK release
CCCn1cnc2cc(NCc3ccc(Br)cc3)ccc21	2.7	45.8	1.7	1.4
COc1cc(Cl)ccc1OCc1cc(C(=O)N2C[C@@H]3CCC[C@H]2C3)no1	-5.3	57.6	38.3*	-3.5
CC(=O)c1c(C)[nH]c(C(=O)NC2CCCCC2)c1C	1.7	5.1	.	2.8
COc1cccc(Nc2nc(-c3ccc4c(c3)OCCO4)cs2)c1	14.3	87.4*	.	.
CN(C)CCn1c(COc2ccccc2)nc2ccccc21	.	.	4.5	.
O=C(COc1ccc2ccccc2c1)N1CCCC1	-13.0	44.5	36.5*	-4.2
